Test [1] concerns the target Prostacyclin receptor (Homo sapiens, UniProt P43119). Kind of test: Displacement of [3H]iloprost from human prostanoid IP receptor expressed in HEK293-EBNA cells after 60 mins by scintillation counting. The format is cell-based. (Loss of bound radioactivity is the signal in a displacement assay; it reports binding, not function.)
Test [2] addresses T1, Prostaglandin D2 receptor (Homo sapiens, UniProt Q13258).
T1 sequence (Q13258 whole entry): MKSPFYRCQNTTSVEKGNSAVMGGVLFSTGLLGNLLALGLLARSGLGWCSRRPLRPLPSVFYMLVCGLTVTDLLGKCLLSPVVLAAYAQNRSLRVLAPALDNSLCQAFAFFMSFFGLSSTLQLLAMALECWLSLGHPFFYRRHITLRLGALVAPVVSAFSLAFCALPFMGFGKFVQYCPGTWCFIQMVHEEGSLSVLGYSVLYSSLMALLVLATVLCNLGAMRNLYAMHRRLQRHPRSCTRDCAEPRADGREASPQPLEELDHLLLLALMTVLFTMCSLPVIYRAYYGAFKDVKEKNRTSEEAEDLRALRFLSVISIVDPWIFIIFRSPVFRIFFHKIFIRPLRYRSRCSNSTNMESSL
Kind of test: Displacement of [3H]PGD2 from human Prostanoid DP1 receptor expressed in HEK293-EBNA cells after 60 mins by scintillation counting. The format is cell-based.

For test [3], the target named is T2, Thromboxane A2 receptor (Homo sapiens, UniProt P21731).
T2 sequence (P21731 whole entry): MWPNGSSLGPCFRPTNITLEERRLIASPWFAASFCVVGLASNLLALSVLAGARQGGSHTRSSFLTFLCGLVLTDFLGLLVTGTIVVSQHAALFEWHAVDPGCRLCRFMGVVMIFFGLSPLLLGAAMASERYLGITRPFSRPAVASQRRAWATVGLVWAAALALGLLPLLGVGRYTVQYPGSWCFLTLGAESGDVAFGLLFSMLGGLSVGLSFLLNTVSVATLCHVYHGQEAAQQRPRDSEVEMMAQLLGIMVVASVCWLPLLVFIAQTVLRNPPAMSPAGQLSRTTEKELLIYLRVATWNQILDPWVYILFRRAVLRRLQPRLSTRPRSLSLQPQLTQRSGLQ
Nature of the test: Displacement of [3H]SQ-29548 from human prostanoid TP receptor expressed in HEK293-EBNA cells after 60 mins by scintillation counting. The format is cell-based.

The target in test [4] is T3, Prostaglandin E2 receptor EP4 subtype (Homo sapiens, UniProt P35408). Nature of the test: Displacement of [3H]PGE2 from human prostanoid EP4 receptor expressed in HEK293-EBNA cells after 60 mins by scintillation counting. The class given is cell-based.
T3 sequence (P35408 whole entry): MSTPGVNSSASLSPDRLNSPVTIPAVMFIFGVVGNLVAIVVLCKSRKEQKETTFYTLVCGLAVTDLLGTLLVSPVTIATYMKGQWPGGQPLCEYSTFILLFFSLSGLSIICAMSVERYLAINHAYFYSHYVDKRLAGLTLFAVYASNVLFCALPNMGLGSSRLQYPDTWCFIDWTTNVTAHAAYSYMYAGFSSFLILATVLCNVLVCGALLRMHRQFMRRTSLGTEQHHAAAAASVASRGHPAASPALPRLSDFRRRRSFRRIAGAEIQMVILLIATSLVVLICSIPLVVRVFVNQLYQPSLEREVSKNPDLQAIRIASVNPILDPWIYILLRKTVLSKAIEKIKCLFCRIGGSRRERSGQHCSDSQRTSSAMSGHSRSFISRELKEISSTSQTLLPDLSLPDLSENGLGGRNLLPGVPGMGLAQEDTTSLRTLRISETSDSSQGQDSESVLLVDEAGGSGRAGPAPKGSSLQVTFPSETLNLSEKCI
Test [5] concerns the target Prostaglandin E2 receptor EP2 subtype (Homo sapiens, UniProt P43116). Nature of the test: Displacement of [3H]PGE2 from human prostanoid EP2 receptor expressed in HEK293-EBNA cells after 60 mins by scintillation counting. The class given is cell-based.
Test [6] addresses Prostaglandin F2-alpha receptor (Homo sapiens, UniProt P43088). Nature of the test: Displacement of [3H]PGF2alpha from human prostanoid FP receptor expressed in HEK293-EBNA cells after 60 mins by scintillation counting. The class given is cell-based.
Test [7] deals with T3, Prostaglandin E2 receptor EP4 subtype. Kind of test: Antagonist activity at human prostanoid EP4 receptor expressed in HEK293 cells assessed as inhibition of PGE2-induced cAMP accumulation by scintillation proximity assay. The format is functional, cell-based. In short, it runs like this: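 Read-out was inhibition of PGE2-induced cAMP accumulation at EP4. Values are means from at least two independent experiments.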
In general terms: Cyclic AMP is a second messenger, typically raised through Gs and lowered through Gi signalling.

Test [8] concerns the target T4, Prostaglandin D2 receptor 2 (Homo sapiens, UniProt Q9Y5Y4).
T4 sequence (Q9Y5Y4 whole entry): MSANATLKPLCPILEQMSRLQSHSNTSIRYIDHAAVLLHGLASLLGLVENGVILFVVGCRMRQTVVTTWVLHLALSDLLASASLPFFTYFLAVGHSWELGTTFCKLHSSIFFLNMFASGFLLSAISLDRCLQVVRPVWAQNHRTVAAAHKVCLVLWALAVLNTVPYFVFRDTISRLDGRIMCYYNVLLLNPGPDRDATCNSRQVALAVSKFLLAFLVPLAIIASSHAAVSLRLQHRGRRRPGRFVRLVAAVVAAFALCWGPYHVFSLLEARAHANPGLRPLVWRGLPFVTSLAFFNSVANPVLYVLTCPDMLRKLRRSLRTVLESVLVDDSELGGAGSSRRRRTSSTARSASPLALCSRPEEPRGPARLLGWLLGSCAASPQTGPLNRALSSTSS
Nature of the test: Displacement of [3H]PGD2 from human Prostanoid DP2 receptor expressed in HEK293-EBNA cells after 60 mins by scintillation counting. The class given is cell-based.

Test [9] has as its target T5, Prostaglandin E2 receptor EP1 subtype (Homo sapiens, UniProt P34995).
T5 sequence (P34995 whole entry): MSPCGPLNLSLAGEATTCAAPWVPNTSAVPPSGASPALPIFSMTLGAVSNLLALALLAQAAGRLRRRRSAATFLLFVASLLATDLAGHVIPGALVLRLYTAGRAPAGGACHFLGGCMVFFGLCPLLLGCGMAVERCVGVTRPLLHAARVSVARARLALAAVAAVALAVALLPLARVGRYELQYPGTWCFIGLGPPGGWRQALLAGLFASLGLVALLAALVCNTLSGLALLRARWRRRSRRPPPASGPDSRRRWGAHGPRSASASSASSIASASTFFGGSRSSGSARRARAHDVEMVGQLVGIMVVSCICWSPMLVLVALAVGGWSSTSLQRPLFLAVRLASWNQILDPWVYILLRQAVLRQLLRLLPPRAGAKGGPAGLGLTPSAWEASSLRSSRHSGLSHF
Nature of the test: Displacement of [3H]PGE2 from human prostanoid EP1 receptor expressed in HEK293-EBNA cells after 60 mins by scintillation counting. The format is cell-based.

The target of test [10] is T6, Prostaglandin E2 receptor EP3 subtype (Homo sapiens, UniProt P43115).
T6 sequence (P43115 whole entry): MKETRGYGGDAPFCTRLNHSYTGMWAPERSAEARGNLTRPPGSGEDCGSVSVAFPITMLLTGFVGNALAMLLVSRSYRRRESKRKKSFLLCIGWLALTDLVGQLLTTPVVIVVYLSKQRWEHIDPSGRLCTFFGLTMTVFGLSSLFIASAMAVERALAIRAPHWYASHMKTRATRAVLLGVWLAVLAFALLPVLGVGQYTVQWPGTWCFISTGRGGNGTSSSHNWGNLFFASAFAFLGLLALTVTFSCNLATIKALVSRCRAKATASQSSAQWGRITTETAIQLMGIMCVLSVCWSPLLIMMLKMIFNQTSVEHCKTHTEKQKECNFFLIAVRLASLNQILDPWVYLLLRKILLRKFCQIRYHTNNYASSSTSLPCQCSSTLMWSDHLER
Nature of the test: Displacement of [3H]PGE2 from human prostanoid EP3 receptor expressed in HEK293-EBNA cells after 60 mins by scintillation counting. The class given is cell-based.

Test [11] concerns Rattus norvegicus. Kind of test: Antiinflammatory activity in rat assessed as inhibition of complete Freund's adjuvant-induced paw swelling administered daily once 9 days after adjuvant challenge measured on day 18. The class given is functional. In short, it runs like this:
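Rat adjuvant-induced arthritis model with daily dosing in mg/kg/day. Dose groups were 0, 0.001, 0.01, 0.1 and 1 mg/kg, plus a non-AIA control group. Primary and secondary paw swelling were scored as % inhibition relative to vehicle-treated arthritic rats, and ED50 was estimated from the dose–response.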

The term Ki denotes a dissociation constant, usually derived from enzyme kinetics or from competition with a known ligand. High values mean weaker binding, low ones tighter binding. Broadly, the IC50 is the midpoint of a concentration-inhibition curve. The term ED50 denotes the midpoint of the dose-response relation.

Chain of Prostaglandin E2 receptor EP2 subtype (P43116 whole entry): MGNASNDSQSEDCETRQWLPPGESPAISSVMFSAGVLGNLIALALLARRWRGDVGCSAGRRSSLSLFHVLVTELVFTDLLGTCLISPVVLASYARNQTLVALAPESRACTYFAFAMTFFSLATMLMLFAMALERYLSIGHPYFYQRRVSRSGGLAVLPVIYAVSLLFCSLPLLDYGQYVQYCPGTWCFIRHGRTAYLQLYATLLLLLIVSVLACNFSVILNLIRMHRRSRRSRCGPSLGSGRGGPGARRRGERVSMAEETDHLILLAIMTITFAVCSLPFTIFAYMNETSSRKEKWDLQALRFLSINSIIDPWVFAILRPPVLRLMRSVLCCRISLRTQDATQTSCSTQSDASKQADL
Chain of Prostaglandin F2-alpha receptor (P43088 whole entry): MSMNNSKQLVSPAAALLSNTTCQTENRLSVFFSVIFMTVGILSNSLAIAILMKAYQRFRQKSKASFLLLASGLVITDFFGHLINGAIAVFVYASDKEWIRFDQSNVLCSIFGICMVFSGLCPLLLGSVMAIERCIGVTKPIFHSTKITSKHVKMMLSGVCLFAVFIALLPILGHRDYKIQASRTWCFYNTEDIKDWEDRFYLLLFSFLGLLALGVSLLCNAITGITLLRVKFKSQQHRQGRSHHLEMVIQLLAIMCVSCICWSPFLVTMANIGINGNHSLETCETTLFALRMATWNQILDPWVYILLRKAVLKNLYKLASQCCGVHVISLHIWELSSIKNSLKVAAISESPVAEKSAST
Chain of Prostacyclin receptor (P43119 whole entry): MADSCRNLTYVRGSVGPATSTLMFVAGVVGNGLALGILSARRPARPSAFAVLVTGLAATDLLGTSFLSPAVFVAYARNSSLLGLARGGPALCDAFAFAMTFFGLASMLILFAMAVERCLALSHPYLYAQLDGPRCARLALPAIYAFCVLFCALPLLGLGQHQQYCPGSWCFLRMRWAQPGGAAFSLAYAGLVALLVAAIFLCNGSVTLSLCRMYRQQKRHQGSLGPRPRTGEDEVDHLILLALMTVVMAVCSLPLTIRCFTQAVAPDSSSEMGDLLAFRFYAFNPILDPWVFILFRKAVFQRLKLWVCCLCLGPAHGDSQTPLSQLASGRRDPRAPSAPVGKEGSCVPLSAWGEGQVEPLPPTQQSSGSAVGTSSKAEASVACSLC

On to `C[C@H](NC(=O)c1cc(Cl)cc2ccn(Cc3ccc(C(F)(F)F)cc3)c12)c1ccc(C(=O)O)cc1`, for which the Ki in test [1] is at least 100 nM; in test [2], 209 nM; in test [3], at least 100 nM; in test [4] it was 0.44 nM; in test [5], at least 100 nM; in [6], at least 100 nM. Besides, the Ki in test [8], in test [9] and in test [10] was at least 100 nM throughout. In addition, in test [7], the IC50 amounted to 1.12 nM.
On to `C[C@H](NC(=O)c1cccc2c(Cl)cn(Cc3cccc(Cl)c3)c12)c1ccc(C(=O)O)cc1`, for which the Ki was at least 930 nM in test [1]; 14 nM in [2]; at least 930 nM in test [3]; 20.1 nM in test [4]; at least 930 nM in test [5]; at least 930 nM in test [6]. For the same compound, the inhibition constant (Ki) in [8], in test [9] and in test [10] was at least 930 nM each time.
Consider `Cc1cn(Cc2cccc(Cl)c2)c2c(C(=O)N[C@@H](C)c3ccc(C(=O)O)cc3)cccc12`, for which the Ki in test [2] was determined as 1200 nM; in test [4] it was 39.5 nM.
For `Cc1cc2cccc(C(=O)N[C@@H](C)c3ccc(C(=O)O)cc3)c2n1Cc1cccc(Cl)c1` the same measures were 450 nM and 56 nM.
On to `C[C@H](NC(=O)c1cccc2ccn(Cc3cccc(C(F)(F)F)c3)c12)c1ccc(C(=O)O)cc1`, for which the Ki is at least 785 nM in test [1]; 885 nM in test [2]; at least 785 nM in [3]; 4.8 nM in test [4]; at least 785 nM in test [5]; at least 785 nM in [6]. Further, the Ki in test [8], in test [9] and in test [10] was at least 785 nM in each case. For the same compound, the half-maximal inhibitory concentration (IC50) in test [7] was 11.8 nM.
With `C[C@H](NC(=O)c1cccc2ccn(Cc3cc(Cl)cc(OC(F)(F)F)c3)c12)c1ccc(C(=O)O)cc1`, the Ki in [1] was at least 260 nM; in test [2], 49 nM; in [3], at least 260 nM; in test [4], 0.38 nM; in [5] it was at least 260 nM; in [6], at least 260 nM. Also, the inhibitory constant (Ki) in test [8], in test [9] and in test [10] was at least 260 nM in each case. Moreover, the half-inhibitory concentration (IC50) in [7] is 1.4 nM.
`C[C@H](NC(=O)c1cccc2ccn(Cc3ccc(C(F)(F)F)cc3)c12)c1ccc(C(=O)O)cc1`: the Ki was at least 580 nM in [1]; 1390 nM in test [2]; at least 580 nM in test [3]; 0.62 nM in [4]; at least 580 nM in test [5]; at least 580 nM in [6]. Also, the Ki in [8], in test [9] and in test [10] was at least 580 nM in each case. The concentration for half-maximal inhibition (IC50) in test [7] worked out at 2.7 nM.
As to `C[C@H](NC(=O)c1cc(Cl)cc2ccn(Cc3cccc(Cl)c3)c12)c1ccc(C(=O)O)cc1`, the inhibition constant (Ki) is at least 110 nM in [1]; 63 nM in test [2]; at least 110 nM in test [3]; 0.81 nM in test [4]; at least 110 nM in test [5]; at least 110 nM in [6]. Also, the inhibition constant Ki in test [8], in [9] and in [10] was at least 110 nM each time. Besides, the IC50 in [7] came to 1.5 nM.
For the compound `C[C@H](NC(=O)c1cc(F)cc2ccn(Cc3cccc(Cl)c3)c12)c1ccc(C(=O)O)cc1`, the inhibitory constant (Ki) in test [1] was at least 504 nM; in test [2] it was 404 nM; in test [3], at least 504 nM; in [4], 2.4 nM; in [5], at least 504 nM; in [6] it was at least 504 nM. Moreover, the Ki in test [8], in [9] and in [10] was at least 504 nM in each case. In test [7], the concentration for half-maximal inhibition (IC50) was determined as 3.3 nM.
As for `C[C@H](NC(=O)c1cccc2ccn(Cc3cccc(Cl)c3)c12)c1ccc(C(=O)O)cc1`, the inhibition constant Ki in test [1] is at least 2500 nM; in test [2], 16 nM; in [3], at least 2500 nM; in [4] it was 2.7 nM; in [5], at least 2500 nM; in test [6], at least 2500 nM. In addition, the Ki in test [8], in test [9] and in test [10] was at least 2500 nM each time. Moreover, the IC50 in [7] was found to be 5.9 nM.
Turning to `O=C(O)c1ccc(C2(NC(=O)c3cc(Cl)cc4ccn(Cc5ccc(C(F)(F)F)cc5)c34)CC2)cc1`, the inhibitory constant (Ki) is at least 1290 nM in test [1]; 561 nM in test [2]; at least 1290 nM in [3]; 0.31 nM in test [4]; at least 1290 nM in test [5]; at least 1290 nM in [6]. Moreover, the Ki in test [8], in test [9] and in [10] was at least 1290 nM each time. Moreover, the IC50 in [7] was determined as 1.26 nM.
For the compound `C[C@H](NC(=O)c1cc(Cl)ccc1Oc1ccc(F)cc1)c1ccc(C(=O)O)cc1`, the ED80 in [11] is 11.5 mg/kg.
`CS(=O)(=O)c1ccc(C2=C(c3ccccc3)C(=O)OC2)cc1` [ROFECOXIB]: the ED50 in [11] came out at 0.7 mg/kg/day.

For the origin of these results see ChEMBL document CHEMBL1155539, “Discovery of 4-[1-[([1-[4-(trifluoromethyl)benzyl]-1H-indol-7-yl]carbonyl)amino]cyclopropyl]benzoic acid (MF-766), a highly potent and selective EP4 antagonist for treating inflammatory pain” (Bioorg Med Chem Lett, 2010).
